In the library only some 1.6% were active in any assay of this set; here they are far more common.
Rev-erbA mod – modulators of human Rev-erb alpha DNA binding; P20393; Rev-erbα–FITC-DNA binding, fluorescence polarization, 90 min; activity, % at 10 µM; hit rate 0.79% among 370,000;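 active means activity above about 14%, limit read from the data; passing the limit was not always enough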;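 further: 0% = DMSO wells with 35 nM protein and 100% = DMSO wells with 750 nM protein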
PKA-R2B act – activators of human PKA-R2B complex. P22694+P31323. PKA-R2B holoenzyme dissociation, Cy5-IP20 fluorescence polarization; R2B truncated from residue 108, S112A mutant; 0% DMSO only, 100% 113 µM cGMP. activation, % at 11.4 µM. hit rate 0.079% among 340,000. AID 504700;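 active means activation above a cutoff set at the mean over all compounds plus 3 SD, cut at about 18% in these data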;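 further: higher means more holoenzyme dissociation and a rise in polarization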
NR2E3 ag-1 – agonists of human NR2E3 nuclear receptor; Q9Y5X4; CHO-S Gal4-NCOR/VP16-NR2E3 two-hybrid, luciferase; inhibition of corepressor binding, % at 3.98 µM; hit rate 0.35% among 360,000;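 active means inhibition above the mean of all tested compounds plus 3 SD, cut at about 70% in these data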;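 further: 0% = DMSO with NR2E3 transfected cells and 100% = cells lacking NR2E3 construct; higher means lower luciferase signal from less NR2E3 corepressor binding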
Target sequence (Q9Y5X4 whole entry, looked up, the tested form may be a part): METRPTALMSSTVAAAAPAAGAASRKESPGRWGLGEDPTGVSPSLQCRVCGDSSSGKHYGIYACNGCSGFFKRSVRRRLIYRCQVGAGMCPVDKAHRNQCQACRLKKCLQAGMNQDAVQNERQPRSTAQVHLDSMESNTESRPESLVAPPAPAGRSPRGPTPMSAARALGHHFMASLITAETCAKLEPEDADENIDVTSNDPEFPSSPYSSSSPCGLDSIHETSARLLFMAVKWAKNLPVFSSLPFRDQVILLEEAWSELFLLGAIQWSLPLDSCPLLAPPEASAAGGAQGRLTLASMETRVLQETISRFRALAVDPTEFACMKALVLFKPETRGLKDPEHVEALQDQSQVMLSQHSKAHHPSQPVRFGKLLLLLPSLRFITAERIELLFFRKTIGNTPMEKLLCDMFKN
PG9 Ab binder – PG9 antibody binding by small molecule | TR-FRET gp120-PG9 antibody binding | inhibition, % at 6.7 µM | hit rate 0.43% among 360,000 | AID 624416; in the data active means inhibition above about 8.5%
NR2E3 ag-2 – NR2E3 (human) agonism | AID 2300 | hit rate 0.12% among 320,000 | inhibition of corepressor binding, % at 4.78 µM | Q9Y5X4 | GST-NR2E3/biotin-RetCOR TR-FRET, 1536-well;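 active means percent inhibition above the cutoff of mean plus 3 SD of all tested compounds, set per screening campaign, cut at about 20% in these data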;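 further: 0% = DMSO wells and 100% = biotin wells as full block of FRET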
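System: GST-NR2E3 and biotin-RetCOR proteins; probe or stimulus: 7 nM biotin-RetCOR; doses: compound at 4.8 µM, single dose; schedule: Compound–protein incubation for 5 h at 4 °C; detection: time-resolved FRET; read-out: percent inhibition; controls: biotin wells as high control, 0.6% DMSO wells as low control; format: 1536-well plates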
PKA-R1A act – activators of PKA-R1A complex; P00514+P68181; PKA-R1A dissociation, Cy5-IP20 fluorescence polarization; scaled: DMSO 0%, 113 µM cGMP 100%; activation, % at 11.4 µM; hit rate 0.083% among 340,000; AID 504707;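 active means percent activation above the mean of all tested compounds plus 3 SD, cut at about 19% in these data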;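 further: higher means more PKAc released from R1A so a rise in polarization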
Rev-erbA confirm – confirmation of modulators of human Rev-erb alpha DNA binding; shares compounds with Rev-erbA mod; Rev-erb alpha FITC-DNA binding, fluorescence polarization, 90 min; activation, % at 25 µM; hit rate 61% among 3,000; AID 1259319;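 active means activation at or above a set limit, or at least 3 SD above the negative control mean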;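 further: 0% = 35 nM protein with DMSO and 100% = 750 nM protein high control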
RORg counter – counter-screen for Rev-erb alpha modulators: RORgamma DNA binding; shares compounds with Rev-erbA mod; purified RORgamma protein-FITC-DNA binding, fluorescence polarization; IC50, µM; hit rate 8% among 910; AID 1259320;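 active means Compounds whose fitted half-maximal concentration for disrupting protein-DNA binding is below 10 micromolar; the record names Rev-erb in its text, so the target is in doubt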
* hit, by the source's call; i = inactive; · = no result shown; + = active, no number.

SMILES | Rev-erbA mod | PKA-R2B act | NR2E3 ag-1 | PG9 Ab binder | NR2E3 ag-2 | PKA-R1A act | Rev-erbA confirm | others
COC(=O)c1ccccc1-c1ccc(/C=N/NC(=O)c2cc3ccccc3o2)o1 | 0 | -15 | 1 | -2 | -1 | -2 | ·
C(=N\Nc1nncc2ccccc12)/c1cccnc1 | -6 | · | · | · | · | · | ·
CN(C)c1ccc(/C=C(\C#N)C(=O)Nc2nc3c(s2)CCN(Cc2ccccc2)C3)cc1 | 28* | 8 | -27 | -1 | 1 | 2 | 22*
Cc1sc2nc(N3CCOCC3)[nH]c(=O)c2c1-c1ccccc1 | 94* | 0 | 16 | 3 | 1 | 5 | 128* | RORg counter=>40
N#Cc1cccc(-c2ccccc2C(=O)NC2CCCCN(Cc3ccc(Cl)cc3)C2=O)c1 (configuration not stated) | 4 | · | · | · | · | · | ·
CCc1ccc(/C=C/c2c[nH]c3ccccc23)[n+](CC)c1 | 22 | -5 | -30 | -4 | -6 | 12 | ·
CCCCCCCCN1C(=O)[C@@H](CC(=O)NCCC(C)C)C[C@@]2(C(=O)OC)C1=C[C@H](COCc1ccccc1)O[C@@H]2C | -1 | · | · | · | · | · | ·
CCOc1ccc(C(=O)Nc2sc3c(c2C(=O)OC)CC(C)(C)NC3(C)C)cc1 | 70* | -7 | -19 | -1 | -3 | 2 | -9
CCCCN(CCCC)Cc1cc(=O)oc2cc(C)cc(C)c12 | 19* | · | -11 | -1 | · | · | -1
COc1ccc(-c2noc(C3CCCN(C(=O)NC4CCC(C)CC4)C3)n2)cc1 (configuration not stated) | 0 | · | · | · | · | · | ·
COc1cc2c3nnc(-c4ccc(F)cc4)c-3cn(Cc3ccc(F)cc3)c2cc1OC | 35* | 13 | -17 | 0 | 7 | 1 | 27*
Cc1cccc(N2C(=O)CC(Sc3nc(-c4ccccc4)c4cc(Cl)ccc4n3)C2=O)c1 (configuration not stated) | 20* | -16 | -33 | 3 | 2 | -5 | -14
COc1ccc(/C=C2\SC(=O)N(CCC(=O)Nc3ccccc3)C2=O)cc1OC | 32* | -7 | -23 | -19 | 1 | -4 | 34* | RORg counter=>40
CSc1ccc(-c2ccc3c(c2)c(Sc2ccccc2)c(-c2ccccc2)n3C)cc1 | 17* | · | -8 | -1 | · | · | 25*
COc1ccc(-c2nn(C)c(=O)c3ccccc23)cc1NC(=O)COc1ccc(C)cc1 | 34* | -4 | -14 | 0 | 2 | -4 | 8
COc1ccc(-c2nnc3ccc(SCC(=O)Nc4nc5ccc(C)cc5s4)nn23)cc1OC | 25* | -7 | 2 | -1 | 0 | -5 | 26*
Cc1ccc(-n2c(SCC(=O)Nc3ccccc3-c3ccccc3)nnc2-c2ccccc2)cc1 | -5 | · | · | · | · | · | ·
O=C(NCc1ccccc1Cl)c1ccc2c(=O)n(CCCN3CCCC3=O)c(=S)[nH]c2c1 | 29* | 0 | -6 | 1 | 1 | -8 | 18*
CCCCCN1CCCCC(NC(=O)CSc2ccccc2)C1=O (configuration not stated) | 0 | · | · | · | · | · | ·
CCOC(=O)c1cnc2c(cnn2C)c1NCc1ccc(OC)cc1 | 28* | 3 | -9 | 1 | -82 | -3 | 22*
CCN1C(=O)/C(=C/C=C2/SCCN2C)SC1=S | 78* | 2 | -105 | -8 | 0 | -15 | 148* | RORg counter=i
CC(C)(C)OC(=O)N1CCC[C@@H]1C(=O)N1CCC[C@@H]1C(=O)NCc1ccccc1 | -4 | · | · | 1 | · | · | ·
O=S1(=O)c2ccc(N3CCSCC3)cc2Oc2ccccc2CN1Cc1cn(Cc2ccc(F)cc2)nn1 | 20* | · | · | · | · | · | 19*
CCC1(CC)Cc2ccccc2-c2nc(NN)[nH]c(=O)c21 | 3 | -9 | 3 | 0 | -1 | -4 | ·
CCOCc1nnc(NC(=O)c2cc(OC)c(OC)c(OC)c2)s1 | 2 | -3 | 11 | 0 | -2 | -2 | ·
SMILES | Rev-erbA mod | PKA-R2B act | NR2E3 ag-1 | PG9 Ab binder | NR2E3 ag-2 | PKA-R1A act | Rev-erbA confirm | others
OC[C@@H](O)[C@H](O)[C@@H](O)[C@H](O)CO | -4 | · | · | · | · | · | ·
Cc1cccc(NC(=O)CSc2nnc(-c3n[nH]c4ccccc34)o2)c1 | -1 | 5 | -34 | -2 | 1 | -5 | ·
COC(=O)[C@]12C[C@H](CC(=O)NCCCCc3ccccc3)C(=O)N(CCC3=CCCCC3)C1=C[C@H](C1CCCC1)O[C@@H]2C | -5 | · | · | · | · | · | ·
CCOC(=O)C1=CCN(S(=O)(=O)c2cccc(Cl)c2)C1c1cccc(C)c1 (configuration not stated) | 18* | · | -14 | -1 | · | · | 4
C=CCN(CC#Cc1ccccn1)Cc1ccc(OC)cc1OC | -6 | · | · | · | · | · | ·
COCCn1c(SCC(=O)NC2CCCCC2)nnc1-c1ccco1 | 5 | 0 | -10 | -1 | 4 | 0 | ·
O=C(NCc1ccc(-c2nc3ccccc3s2)cc1)c1ccc(Br)o1 | 21* | 6 | -87 | -5 | 2 | -2 | 13
Cc1nn2c(N)c(-c3ccccc3)cnc2c1-c1ccccc1 | 19* | 11 | -66 | 4 | 1 | 5 | 3
COc1ccc(-n2c(COc3ccc(C)cc3)nnc2SCC(=O)c2ccc(-c3ccccc3)cc2)cc1 | 45* | · | · | · | · | · | 28*
COc1ccc(NC(=O)c2cc3c(=O)n4ccccc4nc3n2C)c(OC)c1 | 8 | 3 | -4 | 0 | 3 | -5 | ·
COc1cc2c(cc1[N+](=O)[O-])-c1ccc([N+](=O)[O-])cc1C2 | 90* | · | -50 | -2 | · | · | 12*
Cc1c(C(C)(C)C)s/c(=N/S(=O)(=O)c2ccccc2)n1C | 6 | 6 | -5 | -1 | 5 | 1 | ·
O=C(COc1ccc2c(-c3ccccc3)cc(=O)oc2c1)Nc1ccc(CCO)cc1 | 53* | -2 | -15 | 6 | -16 | 18 | 25*
O=c1[nH]c(CSc2ncnc3sc(-c4ccccc4)cc23)nc2ccccc12 | 39* | -10 | -3 | -1 | 0 | 7 | 4
O=[N+]([O-])c1cccc(-c2nc(-c3ccccc3)c(-c3cccs3)[nH]2)c1 | 3 | 0 | -13 | 1 | 2 | 0 | ·

Assay outcomes from PubChem.
